A selection: hits, their analogues and other compounds. The true share with any hit is near 3.4%.
UCH37 inh: inhibitors of human deubiquitinating enzyme UCH37 | Q9Y5K5 | purified proteasome/UCH37, Ub-AMC cleavage fluorescence | inhibition, % (no concentration beside the values) | hit rate 0.33% among 330,000 | AID 588478;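 active means mean inhibition over replicate wells above about 20%, limit read from the data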;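 further: 0% = compound-free wells with enzyme and 100% = wells lacking proteasome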
Target sequence (Q9Y5K5 whole entry, looked up): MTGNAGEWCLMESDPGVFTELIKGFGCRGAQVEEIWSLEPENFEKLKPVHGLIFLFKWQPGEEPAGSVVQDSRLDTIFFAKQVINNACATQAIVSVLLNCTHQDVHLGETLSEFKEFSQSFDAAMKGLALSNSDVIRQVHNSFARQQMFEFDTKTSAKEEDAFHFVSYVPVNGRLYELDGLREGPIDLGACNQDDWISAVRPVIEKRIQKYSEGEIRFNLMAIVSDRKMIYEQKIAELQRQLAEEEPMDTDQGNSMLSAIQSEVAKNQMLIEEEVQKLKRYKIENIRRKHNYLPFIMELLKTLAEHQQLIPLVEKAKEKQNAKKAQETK
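system = Proteasome-associated human UCH37 deubiquitinase | amount = 0.15 nM proteasome as dispensed | medium = pH 7.4 Tris-HCl (50 mM) with ovalbumin, ATP-MgCl2, DTT | incubation = 30 min preincubation with enzyme, 25 min cleavage at room temperature | detection = AMC fluorescence 355/460 nm | read-out basis = percent inhibition | controls = no-proteasome and no-compound wells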
Arrestin-AP2 inh: inhibitors of human beta-arrestin and AP2 interaction | FITC-arrestin peptide / GST-AP2 beads, flow cytometry; AP2 beta2 appendage carries R879A mutation | inhibition, % at 10 µM | hit rate 0.31% among 340,000;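 active means inhibition above a set limit, near 3 SD of compounds lacking own fluorescence, cut at about 54% in these data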;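 further: plate controls were DMSO wells for no effect and 5 µM unlabelled arrestin peptide for full effect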
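system = GST-tagged AP2 beta2-adaptin appendage (R879A) on 4 µm glutathione beads | reagent = FITC-labelled arrestin peptide probe, 50 nM final | schedule = compound with beads 12 min RT, then probe 1 h RT | signal = HyperCyt-sampled flow cytometry, FL1 channel, ex 488/em 535 nm | read-out = percent response from loss of bead-bound FITC fluorescence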
A3G deaminase: blocks human APOBEC3G single-stranded DNA deamination; Q9HC16; hit rate 0.28% among 330,000; recombinant A3G, ssDNA deamination FAM/TAMRA fluorescence; inhibition, % at 20 µM; AID 493012;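 active means inhibition of at least 40% at 20 µM, with no more than 30% in the related APOBEC3A deaminase screen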;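 further: plate controls were DMSO wells with A3G for no effect and wells lacking A3G enzyme for full effect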
Target sequence (Q9HC16 whole entry, looked up): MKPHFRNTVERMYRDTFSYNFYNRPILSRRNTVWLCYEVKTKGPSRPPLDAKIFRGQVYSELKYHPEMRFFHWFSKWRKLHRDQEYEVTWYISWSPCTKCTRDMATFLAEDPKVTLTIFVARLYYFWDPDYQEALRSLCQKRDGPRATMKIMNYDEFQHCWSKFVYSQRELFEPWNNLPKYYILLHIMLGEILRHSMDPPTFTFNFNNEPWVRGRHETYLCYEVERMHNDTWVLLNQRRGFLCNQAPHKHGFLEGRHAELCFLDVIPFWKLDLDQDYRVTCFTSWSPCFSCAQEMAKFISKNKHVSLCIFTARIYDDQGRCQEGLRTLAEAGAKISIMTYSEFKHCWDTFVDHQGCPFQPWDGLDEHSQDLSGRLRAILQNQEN
PolyA inhibitor: yeast polyadenylation inhibition; S. cerevisiae SKY197-pL101 polyadenylation reporter, beta-gal luminescence; efflux-impaired pdr1/pdr3 knockout yeast; score 100 = 6 SD above DMSO; activity score, % at 12 µM; AID 1875; hit rate 0.02% among 300,000;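 active means lowest replicate activity score at least 50, where 100 means six control SD above control mean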;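 further: yeast exposed to compound for 9 h at 30 °C; higher score means more reporter readthrough which indicates perturbed polyadenylation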
AHR act: activates the human aryl hydrocarbon receptor. hit rate 2.5% among 320,000. AHR-responsive luciferase reporter cells, luminescence. AID 2796. P35869. activation, % at 5 µM; in the data active means activation above about 47%;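 further: 0% = vehicle wells and 100% = reference agonist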
APOBEC3A inh: blocks human APOBEC3A ssDNA deamination | P31941 | recombinant A3A, FAM/TAMRA ssDNA deamination fluorescence | inhibition, % at 20 µM | hit rate 0.41% among 330,000;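 active means at least 40% inhibition at 20 µM here, with at most 30% in a related deaminase screen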;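 further: plate controls were A3A with DMSO for no effect and wells lacking A3A enzyme for full effect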
A3G conf: confirmation of human APOBEC3G DNA deaminase inhibitors. hit rate 72% among 890. recombinant A3G ssDNA deaminase, UDG/FAM-TAMRA fluorescence. shares compounds with A3G deaminase. inhibition, % at 20 µM;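 active means inhibition reaching a set limit in any replicate at 20 µM, the limit being 80% of the first screen's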
UDG ctr A3G: inhibits E. coli UDG, flagging false APOBEC3G inhibitors. shares compounds with A3G deaminase. UDG counterscreen, FAM/TAMRA oligo fluorescence. inhibition, % at 20 µM. 710 tested, under 10 active. AID 504715;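 active means compounds giving 40% or more inhibition at 20 µM in any one of the three replicates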;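 further: plate controls were DMSO wells with UDG and oligo for no effect and DMSO wells lacking both for full effect; inhibitors lower the FAM signal released by uracil excision and alkaline cleavage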
* hit, by the source's call; i = inactive; . = no result given; + = active, no number.

SMILES	UCH37 inh	Arrestin-AP2 inh	A3G deaminase	PolyA inhibitor	AHR act	APOBEC3A inh	A3G conf	UDG ctr A3G
Fc1ccccc1Nc1nc(N2CCOCC2)nc(N2CCOCC2)n1	-2	-1	-3	-29	.	-5	.	.
O=C(O)c1cc(NN=C/C=C/c2ccccc2[N+](=O)[O-])ccc1Cl	15	.	.	.	.	.	.	.
O=C(NN=Cc1cc2ccccc2nc1Cl)[C@H]1C[C@@H]1c1ccccc1	-4	.	.	.	.	.	.	.
Cc1cc(C)c2c(c1)C(=c1sc3n(c1=O)CN(c1ccccc1)CN=3)C(=O)N2	5	.	.	.	.	.	.	.
Cc1c(C(=O)Nc2ccncc2)oc2ccccc12	2	6	-6	13	25	3	.	.
CCC(C)(C)c1nnc(NC(=O)C2CCN(C(=O)c3ccco3)CC2)s1	1	24	67*	4	4	3	80*	-2
CCn1c(-c2csc(C(C)C)c2)n[nH]c1=S	4	11	51*	-13	6	2	0	.
C=C(C)Cn1c(-c2cccc([N+](=O)[O-])c2)n[nH]c1=S	.	25	44*	-3	0	-7	75*	3
O=C(NN=Cc1coc2ccc(Cl)cc2c1=O)c1cc(O)cc(O)c1	-39	.	.	.	.	.	.	.
CC(C)CSc1n[nH]c(=S)s1	5	-18	42*	10	-1	-3	90*	5
CSc1cccc(NC(=O)c2[nH]c(C)c(C(C)=O)c2C)c1	4	4	-8	4	13	-4	.	.
COc1ccc(OC)c(/C=N/n2c(-c3n[nH]c4c3CCC4)n[nH]c2=S)c1	.	-6	42*	-9	4	-6	83*	-2
NC(=O)COc1ccc(C=NNC(=O)c2ccc(-c3ccccc3)cc2)cc1	-173	.	.	.	.	.	.	.
CCn1c(-c2ccc(Cl)cc2)n[nH]c1=S	1	10	54*	19	-2	-2	80*	1
Nc1nc2cc(S(=O)(=O)N3CCOCC3)ccc2o1	6	-4	46*	.	-2	2	43*	-5
COc1ccc(OC)c(C(=O)c2coc3ccc(OC(C)=O)cc23)c1	2	-8	79*	-22	-3	1	-2	.
CCOC(=O)c1sc(=S)n(C)c1NC(=O)c1ccc(OC)cc1	6	9	53*	-3	-2	0	59*	-6
Cc1cccc(-n2ccnc2SCC(=O)Nc2nnc(C)s2)c1	2	2	49*	-18	-1	-2	-5	-4
COC(=O)c1sc(=S)n(-c2cccc(Cl)c2)c1N	7	-1	54*	-19	1	2	30*	-3
CCN(CC)c1ccc(C=NOCC(=O)Nc2cccc(C)c2)cc1	-5	.	.	.	.	.	.	.
COc1ccc(OC)c(C=NNC(=O)CC(=O)NC2CCCCC2)c1	i	.	.	.	.	.	.	.
CN(C)C=NNC(=O)c1ccccc1Cl	7	.	.	.	.	.	.	.
COc1ccccc1N1CCN(N=C(C)c2ccccc2O)CC1	3	.	.	.	.	.	.	.
N=c1n(CCN2CCCCC2)c2ccccc2n1CC(O)c1ccc(Cl)c(Cl)c1 (stereo unspecified)	16	7	-3	-11	-1	-3	.	.
COc1cc(C=NNC(=S)Nc2cccc(Cl)c2C)ccc1OCC(=O)N1CC(C)OC(C)C1 (stereo unspecified)	5	.	.	.	.	.	.	.
SMILES	UCH37 inh	Arrestin-AP2 inh	A3G deaminase	PolyA inhibitor	AHR act	APOBEC3A inh	A3G conf	UDG ctr A3G
Cc1cc(/C=C2/SC(=S)N(c3cccc(C(F)(F)F)c3)C2=O)c(C)n1-c1cccnc1	6	-7	-4	-4	-3	-1	.	.
O=C(O)c1ccccc1C(=O)Nc1n[nH]c(=S)s1	3	28	64*	-12	1	2	44*	-2
O=C(O)c1ccc(C=NN2CCN(C3c4ccccc4-c4ccccc43)CC2)cc1	0	.	.	.	.	.	.	.
COC(=O)c1scc(C#N)c1NN=C(C#N)S(=O)(=O)c1ccc(Cl)cc1	5	.	.	.	.	.	.	.
COc1ccccc1C=NNC(=O)c1csc(C)c1C	5	.	.	.	.	.	.	.
COc1ccccc1NS(=O)(=O)c1cc(NC(=O)c2ccc(Cl)nc2)ccc1N1CCCC1	5	-11	66*	.	12	2	68*	-4
COC(=O)c1c(-c2ccc(C(C)(C)C)cc2)csc1NC(=O)C1C2CCC(O2)C1C(=O)O (stereo unspecified)	0	-1	58*	-3	-3	0	24*	-4
CS(=O)(=O)C1=NN2C(=N)/C(=C\c3ccc(OC(=O)c4ccco4)cc3)C(=O)N=C2S1	2	42	62*	24	-1	0	-1	-6
C=C(C)Cn1c(-c2cccs2)n[nH]c1=S	-12	-15	55*	7	-2	2	55*	6
C=CCn1c(=O)c2ccccc2n2c(=S)[nH]nc12	5	-12	50*	6	2	-7	80*	-3
CCc1nc(N=C(N)N)nc2ccccc12	2	.	-5	-10	14	3	.	.
N#Cc1c(Nc2ccccc2)c(C=NN=Cc2ccccc2)c[nH]c1=O	-19	.	.	.	.	.	.	.
O=C(O)COc1ccc(C=NNC(=O)C(O)(c2ccccc2)c2ccccc2)cc1	2	.	.	.	.	.	.	.
CCC(=NNC(=O)COc1ccc(Br)cc1)c1ccc(OC)c(OC)c1	2	.	.	.	.	.	.	.
CN=c1nc(-c2ccccc2)n(-c2ccccc2)s1	4	37	79*	.	18	-2	96*	-3
O=C(/N=C1\NC(=O)C(F)(C(F)(F)F)S1)NC1CCCCC1 (stereo unspecified)	2	11	50*	2	0	0	48*	3
O=c1[nH]c(SCc2n[nH]c(=S)n2-c2ccccc2)nc2ccccc12	0	15	60*	-7	9	-3	86*	-4
COc1ccc(N2C(=O)CC(Sc3ncn[nH]3)C2=O)c(OC)c1 (stereo unspecified)	0	0	46*	13	-2	-5	+	-2
CCc1cc(-c2n[nH]c(=S)n2CC)cs1	1	9	52*	-15	6	-3	83*	0
O=C(NN=Cc1c[nH]c2ccccc12)c1ccccc1	4	.	.	.	.	.	.	.
S=c1[nH]nc(-c2ccccc2)n1N=Cc1cccc(Br)c1	0	.	.	.	.	.	.	.
CCN(CC)c1ccc(NC(=O)c2ccccn2)cc1S(=O)(=O)Nc1ccccc1OC	2	-10	56*	.	.	3	51*	-3
CCCCCCCC[n+]1cccc(C(=O)N(CC)CC)c1	1	6	-1	-15	4	1	.	.
CC(C)(C)C1CCC2(CC1)NC(=S)N(c1ccccc1)N2 (stereo unspecified)	1	25	49*	-3	12	-1	-9	-1
